Results on one compound are retold here after ChEMBL document CHEMBL4477190, “Marine-Derived Secondary Metabolite, Griseusrazin A, Suppresses Inflammation through Heme Oxygenase-1 Induction in Activated RAW264.7 Macrophages” (J Nat Prod, 2016).

Calls of active or inactive are those of the source. The calls are words filed in the database; no cut-off is given here.

The target in test [1] is T1, Nuclear factor erythroid 2-related factor 2 (Mus musculus) (UniProt Q60795).
T1 sequence (whole entry): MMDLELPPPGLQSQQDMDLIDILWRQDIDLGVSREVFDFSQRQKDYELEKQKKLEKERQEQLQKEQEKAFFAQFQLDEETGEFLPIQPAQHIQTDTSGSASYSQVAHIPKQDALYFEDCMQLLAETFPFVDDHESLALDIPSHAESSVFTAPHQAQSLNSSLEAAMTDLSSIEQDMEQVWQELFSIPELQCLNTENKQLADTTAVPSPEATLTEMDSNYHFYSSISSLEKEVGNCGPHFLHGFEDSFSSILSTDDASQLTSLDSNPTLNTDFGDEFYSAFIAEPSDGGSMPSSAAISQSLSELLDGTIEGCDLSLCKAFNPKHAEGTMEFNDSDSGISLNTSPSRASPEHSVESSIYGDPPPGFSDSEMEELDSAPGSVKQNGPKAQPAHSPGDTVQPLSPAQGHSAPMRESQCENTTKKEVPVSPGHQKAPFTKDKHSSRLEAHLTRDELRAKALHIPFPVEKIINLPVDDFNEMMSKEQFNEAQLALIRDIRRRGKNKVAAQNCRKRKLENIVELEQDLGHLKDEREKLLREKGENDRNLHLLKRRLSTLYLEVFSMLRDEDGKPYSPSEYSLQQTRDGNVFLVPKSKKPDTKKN
As to the kind of experiment: Activation of Nrf2 in LPS-stimulated mouse RAW264.7 cells assessed as induction of HO-1 mRNA expression at 5 to 40 uM pre-treated for 6 hrs prior to LPS-challenge measured after 12 hrs. It is filed as cell-based. The procedure, abridged:
(§1)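 RAW264.7 macrophages incubated 12 h with compound (5−40 μM). HO-1 mRNA measured, and HO-1 protein by Western blot. Mean ± SD of three experiments; representative blots from three independent experiments.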

In test [2] the test system is RAW264.7. Kind of test: Reduction in iNOS expression in LPS-stimulated mouse RAW264.7 cells at 5 to 40 uM pre-treated for 6 hrs prior to LPS-challenge measured after 24 hrs by western blot analysis. It is filed as functional, cell-based. The procedure, abridged:
(§2)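 RAW264.7 macrophages pretreated 6 h with compound, then stimulated 24 h with LPS (500 ng/mL). Nitrite in conditioned medium measured. PGE2 measured by commercial kit. iNOS and COX-2 read by Western blot in RIPA lysates (25 mM Tris-HCl pH 7.6, 150 mM NaCl, 1% NP-40, 1% deoxycholate, 0.1% SDS). Mean ± SD of three experiments.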
(In general: In western blotting, separated proteins are transferred to a membrane and probed.)

The test system of test [3] is RAW264.7. Kind of test: Reduction in COX2 expression in LPS-stimulated mouse RAW264.7 cells at 5 to 40 uM pre-treated for 6 hrs prior to LPS-challenge measured after 24 hrs by western blot analysis. The test is classed as functional, cell-based. The procedure, abridged:
as §2

For test [4], the system named is RAW264.7. Kind of test: Antiinflammatory activity in LPS-stimulated mouse RAW264.7 cells assessed as reduction in IL-1beta production at 20 and 40 uM pre-treated for 6 hrs prior to LPS-challenge measured after 24 hrs in presence of competitive inhibitor of HO-1 SnPP. It is filed as functional, cell-based. Put shortly:
(§3)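 RAW264.7 cells pretreated 6 h with compound (40 μM), with or without SnPP (50 μM), then stimulated 24 h with LPS (500 ng/mL). Nitrite in conditioned medium measured. PGE2, TNF-α, IL-1β and IL-6 measured by commercial kit (R&D Systems). iNOS and COX-2 read by Western blot. Mean ± SD of three experiments; one-way ANOVA with Newman−Keuls test.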

Test [5] relates to RAW264.7. As to the kind of experiment: Antiinflammatory activity in LPS-stimulated mouse RAW264.7 cells assessed as reduction in PGE2 production at 5 to 40 uM pre-treated for 6 hrs prior to LPS-challenge measured after 24 hrs in presence of HO-1 competitive inhibitor SnPP.
Test [6] relates to RAW264.7. As to the kind of experiment: Reduction in IL-1beta mRNA expression in LPS-stimulated mouse RAW264.7 cells at 20 and 40 uM pre-treated for 6 hrs prior to LPS-challenge measured after 24 hrs by real-time PCR analysis. It is filed as functional, cell-based. Put shortly: (§4)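 RAW264.7 macrophages pretreated 6 h with compound, then given LPS (500 ng/mL) for 24 h. TNF-α, IL-1β and IL-6 protein measured by commercial kit (R&D Systems). mRNA levels measured by real-time PCR. Mean ± SD of three experiments; one-way ANOVA with Newman−Keuls test.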

For test [7], the system named is RAW264.7. Kind of test: Reduction in IL-1beta production in LPS-stimulated mouse RAW264.7 cells at 20 and 40 uM pre-treated for 6 hrs prior to LPS-challenge measured after 24 hrs. It is filed as functional, cell-based. The procedure, abridged: as §4
Test [8] addresses T1, Nuclear factor erythroid 2-related factor 2 (Mus musculus). As to the kind of experiment: Increase in nuclear Nrf2 translocation in LPS-stimulated mouse RAW264.7 cells assessed as nuclear Nrf2 level at 20 and 40 uM measured up to 120 mins by Western blot analysis. The test is classed as cell-based. Put shortly: (§5)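 Cells exposed to compound at 40 μM for 0–120 min in 20 min steps. Nuclei separated from cytosol with PER-Mammalian Protein Extraction buffer plus protease inhibitor cocktail and 1 mM PMSF. Nuclear and cytoplasmic Nrf2 read by Western blot. Representative blots from three independent experiments.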

Test [9] concerns RAW264.7. Kind of test: Reduction in TNF-alpha production in LPS-stimulated mouse RAW264.7 cells at 20 and 40 uM pre-treated for 6 hrs prior to LPS-challenge measured after 24 hrs. It is filed as functional, cell-based. The procedure, abridged:
as §4

For test [10], the system named is RAW264.7. As to the kind of experiment: Reduction in TNF-alpha mRNA expression in LPS-stimulated mouse RAW264.7 cells at 20 and 40 uM pre-treated for 6 hrs prior to LPS-challenge measured after 24 hrs by real-time PCR analysis. The test is classed as functional, cell-based. Put shortly:
as §4
Background: Real-time PCR tracks product formation cycle by cycle.

The target in test [11] is T1, Nuclear factor erythroid 2-related factor 2 (Mus musculus). As to the kind of experiment: Increase in nuclear Nrf2 translocation in LPS-stimulated mouse RAW264.7 cells assessed as cytosolic Nrf2 level at 20 and 40 uM measured up to 120 mins by Western blot analysis. The test is classed as cell-based. The procedure, abridged:
as §5

The subject of test [12] is RAW264.7. Kind of test: Antiinflammatory activity in LPS-stimulated mouse RAW264.7 cells assessed as reduction in nitrite production at 5 to 40 uM pre-treated for 6 hrs prior to LPS-challenge measured after 24 hrs in presence of HO-1 competitive inhibitor SnPP by Griess reaction. (The Griess reaction detects nitrite, a stable product of nitric oxide.)
In test [13] the test system is RAW264.7. As to the kind of experiment: Antiinflammatory activity in LPS-stimulated mouse RAW264.7 cells assessed as reduction in TNF-alpha production at 20 and 40 uM pre-treated for 6 hrs prior to LPS-challenge measured after 24 hrs iin presence of HO-1 competitive inhibitor SnPP. It is filed as functional, cell-based. Put shortly: as §3
In test [14] the test system is RAW264.7. As to the kind of experiment: Antiinflammatory activity in LPS-stimulated mouse RAW264.7 cells assessed as reduction in IL6 production at 20 and 40 uM pre-treated for 6 hrs prior to LPS-challenge measured after 24 hrs in presence of HO-1 competitive inhibitor SnPP. The test is classed as functional, cell-based. Put shortly: as §3
In test [15] the target is Transcription factor p65 (Mus musculus) (UniProt Q04207). As to the kind of experiment: Inhibition of LPS-stimulated DNA binding activity of NF-kappaB p65 in mouse RAW264.7 cells assessed as at 20 and 40 uM pre-treated for 6 hrs prior to LPS-challenge measured after 30 mins by ELISA method. It is filed as cell-based. Put shortly: (§6)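 Cells pretreated 6 h with compound, then stimulated 30 min with LPS (500 ng/mL). Nuclear fractions probed by Western blot for p50 and p65. NF-κB DNA binding in nuclear extracts measured by TransAM ELISA kit. Mean ± SD of three experiments.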
Chain of Transcription factor p65 (Mus musculus) (Q04207 whole entry): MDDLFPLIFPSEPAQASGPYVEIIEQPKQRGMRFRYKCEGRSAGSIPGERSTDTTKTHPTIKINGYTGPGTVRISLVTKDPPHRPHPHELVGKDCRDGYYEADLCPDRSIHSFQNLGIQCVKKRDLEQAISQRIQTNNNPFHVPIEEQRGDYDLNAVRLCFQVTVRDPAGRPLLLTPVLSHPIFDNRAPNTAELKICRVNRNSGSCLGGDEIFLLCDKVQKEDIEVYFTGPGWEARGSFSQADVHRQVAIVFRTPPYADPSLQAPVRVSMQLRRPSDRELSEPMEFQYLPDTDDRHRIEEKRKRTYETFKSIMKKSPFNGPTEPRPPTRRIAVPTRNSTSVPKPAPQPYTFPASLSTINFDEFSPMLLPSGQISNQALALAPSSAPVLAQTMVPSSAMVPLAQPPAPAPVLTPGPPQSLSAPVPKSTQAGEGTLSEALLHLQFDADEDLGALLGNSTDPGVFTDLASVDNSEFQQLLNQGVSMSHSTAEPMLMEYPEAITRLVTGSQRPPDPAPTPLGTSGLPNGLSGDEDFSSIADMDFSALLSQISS

For test [16], the system named is RAW264.7. As to the kind of experiment: Reduction in COX2 expression in LPS-stimulated mouse RAW264.7 cells at 5 to 40 uM pre-treated for 6 hrs prior to LPS-challenge measured after 24 hrs by western blot analysis in presence of HO-1 competitive inhibitor SnPP by western blot analysis. The test is classed as functional, cell-based. The procedure, abridged:
as §3

Test [17] concerns the target T1, Nuclear factor erythroid 2-related factor 2 (Mus musculus). Kind of test: Activation of Nrf2 in LPS-stimulated mouse RAW264.7 cells assessed as induction of HO-1 protein expression at 5 to 40 uM pre-treated for 6 hrs prior to LPS-challenge measured after 12 hrs by western blot analysis. The test is classed as cell-based. Put shortly:
as §1

Test [18] concerns the target Transcription factor p65 (Mus musculus) (UniProt Q04207). As to the kind of experiment: Inhibition of LPS-stimulated NF-kappaB p65 nuclear translocation in mouse RAW264.7 cells at 20 and 40 uM pre-treated for 6 hrs prior to LPS-challenge measured after 30 mins by western blot analysis. The test is classed as cell-based. The procedure, abridged: as §6
Test [19] deals with RAW264.7. As to the kind of experiment: Reduction in IL6 mRNA expression in LPS-stimulated mouse RAW264.7 cells at 20 and 40 uM pre-treated for 6 hrs prior to LPS-challenge measured after 24 hrs by real-time PCR analysis. The test is classed as functional, cell-based. The procedure, abridged: as §4
For test [20], the system named is RAW264.7. Kind of test: Antiinflammatory activity in LPS-stimulated mouse RAW264.7 cells assessed as reduction in PGE2 production at 5 to 40 uM pre-treated for 6 hrs prior to LPS-challenge measured after 24 hrs. The test is classed as functional, cell-based. The procedure, abridged:
as §2

The subject of test [21] is RAW264.7. As to the kind of experiment: Reduction in IL6 production in LPS-stimulated mouse RAW264.7 cells at 20 and 40 uM pre-treated for 6 hrs prior to LPS-challenge measured after 24 hrs. It is filed as functional, cell-based. The procedure, abridged:
as §4

The subject of test [22] is RAW264.7. As to the kind of experiment: Reduction in iNOS expression in LPS-stimulated mouse RAW264.7 cells at 5 to 40 uM pre-treated for 6 hrs prior to LPS-challenge measured after 24 hrs by western blot analysis in presence of HO-1 competitive inhibitor SnPP by western blot analysis. The test is classed as functional, cell-based. Put shortly: as §3
Test [23] has as its system RAW264.7. As to the kind of experiment: Inhibition of LPS-stimulated NF-kappaB p50 nuclear translocation in mouse RAW264.7 cells at 20 and 40 uM pre-treated for 6 hrs prior to LPS-challenge measured after 30 mins by western blot analysis. It is filed as cell-based. The procedure, abridged:
as §6

Test [24] concerns RAW264.7. Kind of test: Antiinflammatory activity in LPS-stimulated mouse RAW264.7 cells assessed as reduction in nitrite production at 5 to 40 uM pre-treated for 6 hrs prior to LPS-challenge measured after 24 hrs by Griess reaction. It is filed as functional, cell-based. Put shortly: as §2

Take `Cc1nc(Cc2ccc(N(C)C=O)cc2)c(C)nc1Cc1ccc(N(C)C=O)cc1`: the outcome in test [1], in test [8], in [11] and in test [17] was Active. Moreover, the Activity entry in [2], in test [3], in [6], in test [7], in test [9] and in [10] was “Dose-dependent effect” each time. In addition, the Activity result in test [19], in test [20], in test [21] and in test [24] was “Dose-dependent effect” throughout. Further, the outcome in [4], in test [5], in [12], in test [13], in test [14] and in test [16] was inactive. Moreover, in [22], the result was inactive. For the same compound, the inhibition entry in test [15], in test [18] and in test [23] was “Active” in each case.
